Source: ChEMBL document CHEMBL1240431, “Design, synthesis and anti-ulcerogenic effect of some of furo-salicylic acid derivatives on acetic acid-induced ulcerative colitis” (Eur J Med Chem, 2010)

What was measured:
[1] = tested on: Rattus norvegicus; test: Antiulcerogenic activity against acetic acid-induced ulcerative colitis in albino rat assessed as ulcer index at 12.5 mmol/kg, po; assay type: functional
Summary of the method: (§1)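 Male albino rats (190–200 g, n = 5 per group) received drug in DMSO by orogastric cannula daily for 5 days, with the last dose 2 h before colitis. After a 36 h fast and under ether, 4% acetic acid (5 ml/kg) was instilled 8 cm intrarectally. At 24 h, the distal 8 cm colon was scored for wet weight/length, ulcer area (1 mm² grid count), and ulcer index (lesion score 0–4 plus area).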

[2] = Toxicity in po dosed albino rat; assay type: organism-based; settings: in vivo
[3] = tested on: Bacillus subtilis; test: Antibacterial activity agaisnt Bacillus subtilis MTCC 1456 by agar diffusion method; assay type: functional
Summary of the method: (§2)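 Mueller Hinton agar (pH 7.4) was seeded with 24-h cultures adjusted to 0.5 McFarland. Compounds were prepared as 10 mg/ml stocks in DMF and added to 6 mm wells. DMF served as the negative control. Plates were incubated at 35 °C for 24 h, and the diameter of the growth inhibition zone was read in mm with a caliper.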

[4] = tested on: Rattus norvegicus; test: Antiulcerogenic activity against acetic acid-induced ulcerative colitis in albino rat assessed as ulcer area at 12.5 mmol/kg, po; assay type: functional; summary of the method: as §1
[5] = tested on: Rattus norvegicus; test: Antiulcerogenic activity against acetic acid-induced ulcerative colitis in albino rat assessed as ratio of wet weight and length at 12.5 mmol/kg, po; assay type: functional; summary of the method: as §1
[6] = tested on: Candida albicans; test: Antifungal activity agaisnt Candida albicans ATCC 10231 by agar diffusion method
[7] = tested on: Staphylococcus aureus; test: Antibacterial activity agaisnt Staphylococcus aureus MTCC 3160 by agar diffusion method; assay type: functional; summary of the method: as §2
[8] = tested on: Escherichia coli; test: Antibacterial activity agaisnt Escherichia coli MTCC 8739 by agar diffusion method; assay type: functional; summary of the method: as §2

Compound | Activity [1] | LD50 [2] | diameter of the inhibition zone (DIZ) [3] | ulcer area [4] | Ratio [5] | diameter of the inhibition zone (DIZ) [6] | diameter of the inhibition zone (DIZ) [7] | diameter of the inhibition zone (DIZ) [8]
COc1ccc(NS(=O)(=O)c2c(O)c(C(=O)O)c(OC)c3ccoc23)cc1 | 8.7 no unit | 396 mg/kg | 10 mm | 5.1 cm2 | 120.1 | 8 mm | – | –
COc1c(C(=O)O)c(O)c(S(=O)(=O)Nc2ccccc2)c2occc12 | 8.5 no unit | 396 mg/kg | 12 mm | 5.1 cm2 | 119.9 | 15 mm | – | –
COc1c(C(=O)O)c(O)c(NS(=O)(=O)c2ccccc2)c2occc12 | 7.4 no unit | 400 mg/kg | 10 mm | 4.4 cm2 | 99.1 | 10 mm | – | –
COc1c(C(=O)O)c(O)c(/N=N/c2ccccc2)c2occc12 | 4.8 no unit | 410 mg/kg | 10 mm | 2.6 cm2 | 84.5 | 18 mm | 8 mm | 10 mm
COc1c(C(=O)O)c(O)c(NS(=O)(=O)c2ccc(C)cc2)c2occc12 | 7.6 no unit | 400 mg/kg | 10 mm | 4.3 cm2 | 98.6 | 15 mm | – | –
COc1c(C(=O)O)c(O)c(S(=O)(=O)Nc2ccc(Cl)cc2)c2occc12 | 8.2 no unit | 410 mg/kg | – | 4.8 cm2 | 112 | 12 mm | – | 12 mm
COc1c(C(=O)O)c(O)c(/N=N/c2ccc(S(=O)(=O)Nc3ccccn3)cc2)c2occc12 | 6.7 no unit | 410 mg/kg | 12 mm | 3.9 cm2 | 95.2 | 22 mm | 10 mm | 12 mm
COc1c(C(=O)O)c(O)c(S(=O)(=O)Nc2ccc(Cl)cc2Cl)c2occc12 | 8.2 no unit | 410 mg/kg | – | 4.8 cm2 | 110 | 8 mm | – | –
COc1c(C(=O)O)c(O)c(NS(=O)(=O)c2ccc(Cl)cc2)c2occc12 | 4.6 no unit | 390 mg/kg | 12 mm | 2.6 cm2 | 86.4 | 8 mm | – | –
COc1c(C(=O)O)c(O)c(S(N)(=O)=O)c2occc12 | 7.4 no unit | 400 mg/kg | 8 mm | 4.4 cm2 | 103.4 | 14 mm | 8 mm | 8 mm
O=C(O)c1cc(/N=N/c2ccc(S(=O)(=O)Nc3ccccn3)cc2)ccc1O [SULFASALAZINE] | 3.7 no unit | – | 25 mm | 2.1 cm2 | 79 | 7 mm | 30 mm | 8 mm
COc1c(C(=O)O)c(O)c(S(=O)(=O)Nc2ccc(C)cc2)c2occc12 | 8.1 no unit | 396 mg/kg | – | 4.7 cm2 | 111 | 10 mm | 8 mm | 12 mm
C[C@@H]1[C@H](O)[C@@H](C)/C=C/C=C/C=C/C=C/C=C/C=C/C=C/[C@H](O[C@@H]2O[C@H](C)[C@@H](O)[C@H](N)[C@@H]2O)C[C@@H]2O[C@](O)(C[C@@H](O)C[C@@H](O)[C@H](O)CC[C@@H](O)C[C@@H](O)CC(=O)O[C@H]1C)C[C@H](O)[C@H]2C(=O)O [AMPHOTERICIN B] | – | – | – | – | – | 20 mm | – | –
COc1c(C(=O)O)c(O)cc2occc12 | – | – | – | – | – | 8 mm | – | –
COc1c(C(=O)O)c(O)c(N)c2occc12 | 5.5 no unit | 396 mg/kg | 8 mm | 3.3 cm2 | 90 | 8 mm | 8 mm | 10 mm
COc1c(C(=O)O)c(O)c(S(=O)(=O)Cl)c2occc12 | 8.1 no unit | 390 mg/kg | 8 mm | 4.7 cm2 | 112 | 20 mm | 8 mm | 8 mm
